# Test results published in PubChem BioAssay.
# Values without a mark were called inactive. Results filed as inconclusive are left out. Calls of active or inactive are those of the source.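 The calls were made as follows, unless noted: active = viability increase at or above a cutoff of the median across tested compounds plus 3 SD (cut at about 8.5% in these data, passing the limit was not always enough); inconclusive = some gains above the cutoff, reason not given; inactive = the rest.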
# Assays:
# [1] = OD615 S. cerevisiae growth inhibition, permissive medium, pilot counter-assay, permissive growth control for S. cerevisiae lifespan shortening project (AID 705;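 active = growth inhibition above 25% in both replicates, a cutoff set 3 SD above the mean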); conditions: OD615, 24 h, at 10 µM, hits give high values
# Procedure, shortened: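 Test system: Saccharomyces cerevisiae strain carrying genetically modified DeaD replicative-lifespan system; buffer or medium: SC raffinose/galactose permissive medium; dosing: one dose 10 µM, DMSO 0.25% final; times: 24 h exposure, 30 °C; measured by: OD at 615 nm; read-out basis: growth inhibition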
# [2] = Restrictive medium S. cerevisiae growth inhibition, OD615, pilot screen of yeast lifespan reduction project, restrictive growth control (AID 706;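 active = growth inhibition above a set limit, 3 SD over mean compound inhibition, in both replicates, cut at about 43% in these data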;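 also: modified DeaD lifespan yeast strain shifted to restrictive glucose medium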); conditions: OD615, 48 h, at 10 µM, hits give high values
# Procedure, shortened: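 material = engineered S. cerevisiae DeaD strain | buffer or medium = glucose-based CSMM-D restrictive medium | dosing = one concentration, 10 µM final, 0.25% DMSO | schedule = 4 h pre-growth plus 48 h compound exposure, 30 °C | detection = OD615 absorbance reading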
# [3] = viability gain of MRP-1-high H69AR cells under doxorubicin, pilot screen, MRP-1 activator project, CellTiter-Glo, duplicate (AID 807); conditions: H69AR viability with doxorubicin, CellTiter-Glo luminescence; at 10 µM; hits give high values;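 also: compound pretreatment 18-22 h then 72 h combined with doxorubicin; 0% = doxorubicin alone and 100% = vehicle without doxorubicin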
# [4] = growth suppression of beta-catenin knockout HCT116, pilot screen, human colon tumor cells (AID 823;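 active = cell viability at or below a set limit in both duplicate runs, the limit being the all-compound median minus 4 SD, cut at about 23% in these data, passing the limit was not always enough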;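 also: 0% = wells killed by 20 µM Hyamine and 100% = untreated DMSO cell wells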); conditions: CellTiter-Glo, 60 h, at 10 µM, hits give low values
# [5] = growth suppression of PTEN-deleted HCT116, pilot screen, cell-based, HCT116 clonal line, CellTiter-Glo (AID 824;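 active = viability at or below 27.92% in each of two runs, the all-compound median minus 4 SD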;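 also: 0% = 20 µM Hyamine control and 100% = vehicle cell control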); conditions: 60 h, at 10 µM, hits give low values
# [6] = inhibitors of the yeast RAM network, pilot screen, dse1pr::URA3 reporter, 5-FOA selection (AID 869;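 active = inhibition over a set limit, the all-compound mean plus 3 SD, in both replicate runs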;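 also: 0% = DMSO wells with no growth and 100% = 10 µM 1-NA-PP1 with full growth; RAM network block rescues cells from 5-FOA so hits raise OD615 growth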); conditions: S. cerevisiae dse1pr::URA3 5-FOA growth, OD615, 2 d; at 10 µM; hits give high values; strain carries analog-sensitive mutant Cbk1 kinase
# [7] = RAM signaling pathway blockade in yeast – S. cerevisiae, Pdr1DBD-CYC8 efflux-inhibited sensitized strain, primary screen (AID 1298;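 active = RAM network inhibition above 8.4% in each of two replicates, 3 SD over the compound average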;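 also: 0% = DMSO untreated cells without growth and 100% = 10 µM 1-NA-PP1 full growth; higher means more yeast growth rescued from 5-FOA killing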); conditions: S. cerevisiae cbk1-as DSE1-URA3 strain, 5-FOA growth OD615, 2 d; at 50 µM; hits give high values
Compound,growth inhibition [1],growth inhibition [2],viability increase [3],viability [4],viability [5],inhibition [6],RAM network inhibition [7]
COC(=O)Cn1c(CN2CCN(c3ccc(F)cc3)CC2)nc2c1c(=O)n(C)c(=O)n2C,-1.31%,-4.9%,-0.86%,85.1%,86.2%,2.88%,1.93%
CCS(=O)(=O)NCC(c1cccnc1)N1CCN(c2ccccc2OC)CC1 (stereo not drawn),-2.57%,-3.32%,-0.33%,98.3%,105%,1.11%,3.37%
O=C(Cn1cnc2c(nnn2-c2ccccc2)c1=O)NCc1ccco1,1.43%,3.14%,-3.77%,104%,89.8%,0.32%,0.83%
CCOc1cc2c(cc1OCC)C(c1ccc(O)c(OC)c1)NCC2 (stereo not drawn),-5.95%,-11.5%,-3.12%,75.3%,81.6%,2.12%,1.63%
CCC(=O)Nc1nnc(-c2ccc(OC)cc2)o1,-8.21%,-11.8%,-1.1%,103%,98.4%,1.01%,-0.04%
CCN1C(=O)NC(c2cccnc2)C(C(=O)OC)=C1C (stereo not drawn),-17.7%,-5.54%,-1.3%,99.5%,99.9%,0.735%,0.25%
COc1ccccc1-c1cc(C2CC2)nc(N)c1C#N,-20.8%,-19.3%,-3.86%,94.7%,94.2%,-0.08%,3.76%
COc1ccc(CN2CC34C=CC(O3)C(C(=O)O)C4C2=O)cc1 (stereo not drawn),-1.83%,-0.315%,-0.17%,92.6%,97.1%,0.585%,3.17%
CCOC(=O)N1CCC(NC(=O)c2cc3c(-c4ccc(Cl)cc4)nn(C)c3s2)CC1,-2.75%,-2.64%,-5.61%,91.4%,92.1%,-0.04%,2.43%
Cc1cccc(OCCSc2cc(C)nc(N)n2)c1,-6.16%,-8.02%,-1.44%,89.1%,79.1%,-0.215%,-2.06%
COc1ccc(N2CCN(C(=O)c3ccc4c(c3)OCO4)CC2)cc1,-2.83%,14.7%,-0.77%,97.8%,100%,2.04%,0.86%
C=C(C)Cn1c(NCCC)nc2c1c(=O)n(C)c(=O)n2C,-9.8%,-3.75%,-0.51%,98%,95.2%,2.74%,1.36%
Cc1onc(-c2ccccc2)c1C(=O)Nc1sc2c(c1C#N)CCC2,3.88%,4.25%,-4.93%,59.7%,54.3%,1.58%,0.09%
Cc1ccc(N(CC(=O)NCc2cccnc2)S(C)(=O)=O)cc1C,-8.32%,-10.2%,-2.97%,97.3%,98.8%,0.71%,2.28%
CCOc1ccc(C2c3c(oc4cc(C)c(C)cc4c3=O)C(=O)N2CCCN(C)C)cc1OC (stereo not drawn),-3.33%,-1.7%,-1.6%,108%,98%,-0.13%,-0.66%
c1ccc(-c2nnc(-c3ccccn3)nn2)nc1,34.5% (active),88.1% (active),0.07%,68.2%,83%,-0.025%,-3%
O=C(CSc1ccc2c(c1)OCCO2)NC(=O)NC1CCCC1,-2.04%,2.58%,-1.38%,87.7%,91.3%,0.535%,-1.28%
COc1ccc(N2CC(C(=O)NC3CC(C)(C)NC(C)(C)C3)CC2=O)cc1 (stereo not drawn),-9.42%,-4.41%,0.06%,99.8%,104%,0.515%,2.14%
Nc1nonc1C(=O)NCCc1ccccc1,-6.66%,6.3%,-0.05%,116%,99.6%,0.71%,-0.76%
c1ccc2c(c1)nc1n2CCN1CCNC1CCCCC1,-11.4%,-11.7%,-1.96%,94.2%,98.6%,0.065%,1.2%
COc1cc(NS(=O)(=O)c2ccc3c(c2)oc(=O)n3C)cc(OC)c1OC,-3.74%,0.425%,-4.97%,41.9%,35.5%,-0.355%,2.41%
COc1cc(C2C3=C(CC(c4ccco4)CC3=O)Nc3ccccc3N2C(C)=O)cc(OC)c1OC (stereo not drawn),-0.74%,8.4%,-3.38%,91.8%,89%,1.3%,6.7%
Cc1[nH]c2ccccc2c1CCC(N)=O,-0.405%,3.01%,-1.34%,101%,96.2%,1.92%,3.67%
COC(=O)c1cc(-c2ccc3c(c2)OCO3)nc2ccccc12,-14.1%,-4.56%,-0.1%,73.6%,76.3%,3.49%,8.14%
